Assay results as given in ChEMBL document CHEMBL1135577, “Synthesis and biological evaluation of structurally highly modified analogues of the antimitotic natural product curacin A” (J Med Chem, 2002).

Experiments:
Tubulin (Bos taurus) [1] = assay: Inhibition of tubulin polymerization of purified bovine brain tubulin
MCF7 = assay: Tested for 50% growth inhibitory concentration by using MCF-7 cell lines.; format: functional; conditions: Homo sapiens
Method in brief: (§1)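 Cultured human tumor cells were seeded at 500-2000 cells/well, allowed to attach for 48 h, then exposed continuously for 48 h to DMSO vehicle or agent at five concentrations (e.g., 50-0.08 μM, 10-0.016 μM or 1-0.0016 μM series), each in quadruplicate. A time-zero plate was included. Cell number was read by MTS/phenazine methanesulfonate at A490-A630. Values are means (N = 4 over 10 concentrations) ± SD.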

A2780 [2] = assay: Tested for colchicine binding inhibition, using human ovarian cancer cell lines (at 5 uM ); format: functional
Method in brief: (§2)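 [3H]colchicine (5 μM) was incubated with 1 μM tubulin and agent (1-250 μM) or DMSO vehicle (5% v/v) at 30 °C for 15 min or 37 °C for 10 min, in 1 M monosodium glutamate, 0.1 M glucose-1-phosphate, 1 mM MgCl2, 1 mM GTP and 0.5 mg/mL BSA. Samples were filtered through DEAE-cellulose and counted by scintillation. Values are means (N = 9 over four concentrations) ± SD.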

2008 [3] = assay: Compound was tested for 50% growth inhibitory concentration by using human ovarian carcinoma cell lines (2008); format: functional
Method in brief: as §1

A2780 [4] = assay: Compound was tested for Tubulin polymerization inhibition by using human ovarian carcinoma cell lines.; format: functional
Method in brief: (§3)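 Tubulin (10 μM final, 1 mg/mL) was preincubated with agent in DMSO (4% v/v final) and 0.8 M monosodium glutamate for 15 min at 30 °C, then cooled to 0 °C and GTP (0.4 mM final) added. Turbidity at 350 nm was followed for 20 min at 30 °C. […] Values are averages of two determinations.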

MDA-MB-231 = assay: Compound was tested for 50% Growth Inhibitory concentration by using MDA-MB-231 cell lines.; format: functional; conditions: Homo sapiens
Method in brief: as §1

PC-3 [5] = assay: Compound was tested for 50% growth inhibitory concentration by using human prostate carcinoma cell lines (PC -3); format: functional
Method in brief: as §1

A2780 [6] = assay: Compound tested for colchicine Binding Inhibition by using human ovarian carcinoma cell line (at 5 uM ); format: functional
Method in brief: as §2

PC-3 [7] = assay: 50% Growth inhibitory concentration by using PC -3 human prostate carcinoma cell lines (48h continuous exposure); format: functional; conditions: PC-3, 48 h
Method in brief: as §1

A2780 [8] = assay: Compound was tested for Tubulin polymerization inhibition by using human ovarian cancer cell lines.; format: functional
Method in brief: as §3

2008 [9] = assay: 50% Growth inhibitory concentration( GI 50 ) by using 2008 human ovarian carcinoma cell lines.; format: functional
Method in brief: as §1

A2780 [10] = assay: Compound was tested for colchicine Binding Inhibition by using human ovarian carcinoma cell line (at 5 uM ); format: functional
Method in brief: as §2

Tubulin (Bos taurus) [11] = assay: Ability to inhibit the GTP/glutamate-induced polymerization of tubulin
A2780 [12] = assay: Compound was tested for 50% Growth Inhibitory concentration by using A2780 cell lines.; conditions: Homo sapiens
A2780 [13] = assay: Compound was tested for colchicine binding inhibition by using human ovarian carcinoma cell line (at 5 uM ); format: functional
Method in brief: as §2

SMILES | IC50 (Tubulin (Bos taurus) [1]) [nM] | GI50 (MCF7) [nM] | inhibition at 5 µM (A2780 [2]) [%] | further results
CCC[C@@H](CC/C(C)=C/C=C/CCCCC1CSC([C@@H]2C[C@@H]2C)=N1)OC (some centres undefined) | 4600 | 3300 | 1 | 
COc1cc(COCCC/C=C/C=C(\C)CCC(O)c2cccs2)cc(OC)c1OC (centres undefined) |  |  |  | GI50 2008 [3]: 15000 nM; TPI (A2780 [4]): 7%; GI50 (MDA-MB-231): > 50000 nM; GI50 (PC-3 [5]): 18000 nM; inhibition at 5 µM (A2780 [6]): < 10%
C=CC[C@@H](CC/C(C)=C/C=C/CC/C=C\[C@H](CSC)NC(C)=O)OC | 3300 | 5200 | 12 | 
C=CCC1(CC/C(C)=C/C=C/CC/C=C\[C@@H]2CSC([C@@H]3C[C@@H]3C)=N2)OCCO1 | 780 | 30 | 92 | 
C=CC[C@@H](CC/C(C)=C/C=C/CC/C=C\c1coc(C(C)(C)C)n1)OC |  |  | < 10 | GI50 (PC-3 [7]): > 50000 nM; TPI (A2780 [8]): 51%; GI50 2008 [9]: > 50000 nM
C=CC[C@@H](CC/C(C)=C/C=C\CC/C=C\[C@@H]1CSC([C@@H]2C[C@@H]2C)=N1)OC [CURACIN B] | 820 | 320 | 56 | 
CCC[C@@H](CC/C(C)=C/C=C/CC/C=C\[C@@H]1CSC([C@@H]2C[C@@H]2C)=N1)OC | 1200 | 50 | 85 | 
C=CC[C@@H](CC/C(C)=C/C=C/CCCO)OC | > 80000 | > 10000 | 0 | 
C=CC[C@H](CC/C(C)=C/C=C/CC/C=C\[C@@H]1CSC([C@@H]2C[C@@H]2C)=N1)OC | 670 | 180 | 56 | 
COc1cc(CCCCCCCC(C)CCC(O)c2cccs2)cc(OC)c1OC (centres undefined) |  |  | < 10 | GI50 (PC-3 [7]): 21000 nM; TPI (A2780 [8]): 15%; GI50 2008 [9]: 26000 nM
COc1cc(/C=N\OC/C=C/C=C(\C)CCC(O)c2cccs2)cc(OC)c1OC (centres undefined) |  |  |  | GI50 2008 [3]: 240 nM; TPI (A2780 [4]): 100%; GI50 (MDA-MB-231): 120 nM; GI50 (PC-3 [5]): 250 nM; inhibition at 5 µM (A2780 [10]): 48%; IC50 (Tubulin (Bos taurus) [11]): 170 nM
COC[C@H]1C[C@H]1C1=NC(COC/C=C(\C)CC/C=C(\C)CCC=C(C)C)CS1 (some centres undefined) |  |  |  | GI50 (A2780 [12]): > 25000 nM
C=CCCC1=N[C@H](/C=C\CC/C=C/C=C(\C)CC[C@H](CC=C)OC)CS1 | 920 | 300 | 83 | 
COc1cc(/C=C\CC/C=C/C=C(\C)CCC(O)c2cccs2)cc(OC)c1OC (centres undefined) |  |  | 39 | TPI (A2780 [8]): >95%; GI50 2008 [9]: 280 nM
C=CC[C@@H](CC/C(C)=C/C=C/CC/C=C\c1csc([C@@H]2C[C@@H]2C)n1)OC | 740 | 300 | 74 | 
COc1cc(/C=N\OC[C@H]2C[C@@H]2C2C[C@]2(C)CCC(O)c2cccs2)cc(OC)c1OC (some centres undefined) |  |  |  | GI50 2008 [3]: 9900 nM; TPI (A2780 [4]): 26%; GI50 (MDA-MB-231): 980 nM; GI50 (PC-3 [5]): 1200 nM; inhibition at 5 µM (A2780 [10]): < 10%
C=CC[C@@H](CC[C@@]1(C)C[C@@H]1[C@H]1C[C@@H]1CC/C=C\[C@@H]1COC([C@@H]2C[C@@H]2C)=N1)OC |  |  |  | GI50 2008 [3]: 18000 nM; TPI (A2780 [4]): 59%; GI50 (MDA-MB-231): 18000 nM; GI50 (PC-3 [5]): 49000 nM; inhibition at 5 µM (A2780 [13]): < 10%
C=CC[C@H](O)CC/C(C)=C/C=C/CC/C=C\C1CSC([C@@H]2C[C@@H]2C)=N1 (some centres undefined) | 870 | 450 | 82 | 
CCCCCCCCCCCC/C=C\[C@@H]1CSC([C@@H]2C[C@@H]2C)=N1 | > 50000 |  |  | 
